Assay results reported in PMC3382723 (The Journal of General Physiology, 2012).
“And” between values parts separate entries of the source, which are not always exact repeats. Equal entries are not always repeated. Where two headings read alike, the source gives them in different places. One block for each molecule: values may come before it.

How the values were obtained:
[1] = biological target: heteromeric Kv7.2/Kv7.3(EEE) channels (Homo sapiens, UniProt O43525+O43526, K462E/K469E/R471E); assay: DiC8-PI; format: cell-based; settings: single-component fit
In short: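 CHO cells expressing WT Kv7.2 with Kv7.3 […]. Excised inside-out patches were held at 0 mV, 22°C, in 165 mM KCl, 5 mM HEPES, 10 mM EGTA, pH 7.2, with 0.1 µM ATPγS. The PI(4,5)P2 analog was applied in incremental concentrations by fast piezo microperfusion. Popen was taken over the last 20 s and corrected for channel number. n = 8–13 patches.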

[2] = tested on: concatenated Kv7.2-7.3 channels; assay: DiC8-PI; format: cell-based; settings: n = 9-21
In short: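 HM1-CHO cells were transiently transfected with concatenated Kv7.2-7.3 cDNA plus an EGFP plasmid using Lipofectamine 2000. Inside-out patches at 0 mV and 22°C, in 165 mM KCl/HEPES/EGTA bath, pH 7.2, with 0.1 µM ATPγS. Stepwise PI(4,5)P2 analog, 0.1–300 µM, by fast perfusion. Popen was taken over the last 20 s and corrected for channel number. n = 9–21 patches per concentration.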

Kv7.2/Kv7.3 channels = assay: Activation model fitted to the DiC8-PI; format: cell-based, human
In short: (§1)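 A binding/gating scheme was fitted to mean inside-out patch Popen–concentration data for the water-soluble PI(4,5)P2 analog: Kv7.2/Kv7.3 from 20–49 patches, Kv7.2/Kv7.3(EEE) from 8–13 patches. The scheme has two pairs of independent high-affinity (K3, Kv7.3) and low-affinity (K2, Kv7.2) sites and three open states (E3, E2, E1). Occupancies follow mass action with microscopic reversibility. Popen is the sum of the open-state occupancies.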

[3] = tested on: Kv7.2/Kv7.3(EEE) mutant channels; assay: Activation model fitted to the DiC8-PI; format: cell-based
In short: as §1

[4] = tested on: homomeric Kv7(EEE) channels; settings: expressed as homomers; ref Hernandez et al., 2008; cited from earlier work
homomeric Kv7.3 channels = settings: ref Li et al., 2005; cited from earlier work
[5] = tested on: coexpressed Kv7.2 and Kv7.3 subunits; settings: ref Li et al., 2005; cited from earlier work
homomeric Kv7.2 channels [6] = biological target: T1, homomeric Kv7.2 channels (Homo sapiens, UniProt O43526); assay: DiC8-PI; format: cell-based; settings: single-component Hill fit
In short: (§2)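 HM1-CHO cells (human M1 receptor) were transiently transfected with human Kv7.2 or Kv7.3 A315T, plus EGFP. Excised inside-out patches were held at 0 mV, 22°C, with 0.1 µM ATPγS in the pH 7.2 KCl bath. The PI(4,5)P2 analog was applied in incremental concentrations. Popen was corrected for channel number. Single-component Hill fit. n = 7–19 patches (Kv7.2) and 7–15 patches (Kv7.3T).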

homomeric Kv7.2 channels [7] = biological target: T1, homomeric Kv7.2 channels; settings: ref Li et al., 2005; cited from earlier work
[8] = biological target: heteromeric Kv7.2/7.3 channels (Homo sapiens, UniProt O43525+O43526); assay: DiC8-PI; format: cell-based
In short: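 CHO cells stably cotransfected with human Kv7.2 and Kv7.3. Patches at 22 ± 0.5°C were excised inside-out and held at 0 mV. Bath was 165 mM KCl, 5 mM HEPES, 10 mM EGTA, pH 7.2, with 0.1 µM ATPγS. The PI(4,5)P2 analog was given by piezo microperfusion, rising from 0.1 to 300 µM, 30 s–2 min per step. Popen was taken over the last 20 s, corrected for channel number, with control subtracted. 11–29 patches per concentration. Weighted two-component Hill fit, shared nH.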

[9] = biological target: T2, homomeric Kv7.3^T (A315T) channels (Homo sapiens, UniProt O43525, A315T); assay: DiC8-PI; format: cell-based; settings: single-component Hill fit
T2 sequence (O43525 1-872 A315T): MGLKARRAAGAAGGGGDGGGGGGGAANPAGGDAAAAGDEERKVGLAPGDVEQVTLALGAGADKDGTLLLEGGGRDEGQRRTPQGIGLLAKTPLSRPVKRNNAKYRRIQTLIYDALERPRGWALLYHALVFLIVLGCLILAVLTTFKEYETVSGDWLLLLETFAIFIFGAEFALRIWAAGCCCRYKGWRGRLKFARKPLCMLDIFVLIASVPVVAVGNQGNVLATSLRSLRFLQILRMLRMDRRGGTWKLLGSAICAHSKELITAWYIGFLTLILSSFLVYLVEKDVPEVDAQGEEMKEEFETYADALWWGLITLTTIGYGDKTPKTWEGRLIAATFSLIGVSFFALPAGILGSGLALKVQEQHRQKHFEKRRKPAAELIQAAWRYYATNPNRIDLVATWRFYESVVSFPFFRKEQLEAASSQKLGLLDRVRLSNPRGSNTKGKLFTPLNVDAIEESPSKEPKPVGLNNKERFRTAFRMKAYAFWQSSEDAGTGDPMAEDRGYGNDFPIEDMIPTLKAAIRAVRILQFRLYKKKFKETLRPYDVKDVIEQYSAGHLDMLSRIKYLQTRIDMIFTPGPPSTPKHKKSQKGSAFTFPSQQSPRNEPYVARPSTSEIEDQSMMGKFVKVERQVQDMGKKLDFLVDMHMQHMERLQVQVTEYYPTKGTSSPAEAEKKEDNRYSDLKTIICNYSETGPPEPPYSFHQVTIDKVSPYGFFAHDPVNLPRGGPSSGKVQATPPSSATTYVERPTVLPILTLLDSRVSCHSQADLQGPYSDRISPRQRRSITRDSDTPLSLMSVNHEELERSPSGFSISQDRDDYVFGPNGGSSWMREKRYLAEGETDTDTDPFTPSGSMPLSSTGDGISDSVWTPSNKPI
In short: as §2

[10] = tested on: concatemeric Kv7.2/Kv7.3 dimer; settings: ref Hadley et al., 2003; cited from earlier work
[11] = tested on: coexpressed Kv7.2 and Kv7.3; settings: cited from earlier work
[12] = patches with only a single active channel

T1 sequence (O43526 whole entry): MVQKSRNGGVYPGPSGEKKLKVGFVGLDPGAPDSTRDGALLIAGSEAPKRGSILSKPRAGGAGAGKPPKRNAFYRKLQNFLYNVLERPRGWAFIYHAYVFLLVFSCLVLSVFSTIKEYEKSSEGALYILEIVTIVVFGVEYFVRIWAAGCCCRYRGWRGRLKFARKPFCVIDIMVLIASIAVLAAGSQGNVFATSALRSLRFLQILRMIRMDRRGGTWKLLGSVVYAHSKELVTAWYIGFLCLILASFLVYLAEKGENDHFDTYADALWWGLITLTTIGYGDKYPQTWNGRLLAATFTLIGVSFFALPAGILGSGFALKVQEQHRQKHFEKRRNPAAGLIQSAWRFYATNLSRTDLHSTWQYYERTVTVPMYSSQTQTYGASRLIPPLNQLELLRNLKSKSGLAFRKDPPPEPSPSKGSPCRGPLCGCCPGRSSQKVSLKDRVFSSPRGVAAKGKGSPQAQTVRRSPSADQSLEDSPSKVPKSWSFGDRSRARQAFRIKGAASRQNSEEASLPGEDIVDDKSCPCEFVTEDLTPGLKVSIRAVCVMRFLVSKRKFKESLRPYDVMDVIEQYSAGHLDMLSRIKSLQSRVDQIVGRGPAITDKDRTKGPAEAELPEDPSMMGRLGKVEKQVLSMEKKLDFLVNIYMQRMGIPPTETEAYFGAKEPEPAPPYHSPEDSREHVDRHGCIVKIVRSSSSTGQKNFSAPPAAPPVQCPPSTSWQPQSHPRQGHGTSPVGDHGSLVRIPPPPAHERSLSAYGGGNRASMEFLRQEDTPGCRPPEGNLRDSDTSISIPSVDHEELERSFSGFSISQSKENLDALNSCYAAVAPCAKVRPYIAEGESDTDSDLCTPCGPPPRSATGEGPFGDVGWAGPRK
heteromeric Kv7.2/7.3 channels, sequence (O43525 whole entry, the tested form may be a part): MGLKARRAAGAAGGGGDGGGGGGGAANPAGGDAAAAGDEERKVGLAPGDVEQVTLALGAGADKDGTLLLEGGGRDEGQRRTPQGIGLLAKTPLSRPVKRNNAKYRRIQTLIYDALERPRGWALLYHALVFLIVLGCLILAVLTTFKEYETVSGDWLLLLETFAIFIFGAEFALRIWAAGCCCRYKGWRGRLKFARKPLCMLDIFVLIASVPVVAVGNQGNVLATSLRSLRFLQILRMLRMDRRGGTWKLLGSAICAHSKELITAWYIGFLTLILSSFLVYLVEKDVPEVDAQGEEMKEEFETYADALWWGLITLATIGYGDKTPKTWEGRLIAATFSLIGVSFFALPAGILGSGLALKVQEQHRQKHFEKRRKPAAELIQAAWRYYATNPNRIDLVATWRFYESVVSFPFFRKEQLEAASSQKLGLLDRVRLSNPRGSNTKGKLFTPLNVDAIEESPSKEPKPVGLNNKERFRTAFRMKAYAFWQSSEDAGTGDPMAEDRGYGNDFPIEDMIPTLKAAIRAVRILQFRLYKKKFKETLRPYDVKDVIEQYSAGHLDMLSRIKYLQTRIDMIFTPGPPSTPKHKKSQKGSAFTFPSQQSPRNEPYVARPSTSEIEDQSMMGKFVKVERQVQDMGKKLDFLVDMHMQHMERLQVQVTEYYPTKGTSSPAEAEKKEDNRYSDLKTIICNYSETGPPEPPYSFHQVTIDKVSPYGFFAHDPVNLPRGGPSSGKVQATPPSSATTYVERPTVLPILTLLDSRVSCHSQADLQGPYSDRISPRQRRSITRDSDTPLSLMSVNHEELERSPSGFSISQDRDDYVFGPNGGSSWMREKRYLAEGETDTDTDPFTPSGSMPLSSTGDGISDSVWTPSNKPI
heteromeric Kv7.2/7.3 channels, sequence (O43526 whole entry, the tested form may be a part): as the sequence (O43526 whole entry) above
heteromeric Kv7.2/Kv7.3(EEE) channels, sequence (O43525 whole entry K462E/K469E/R471E, the tested form may be a part): as the sequence (O43525 whole entry, the tested form may be a part) above, with K462E, K469E, R471E counted along it
heteromeric Kv7.2/Kv7.3(EEE) channels, sequence (O43526 whole entry, the tested form may be a part): as the sequence (O43526 whole entry) above

Hill coefficient nH [1]: 1.1 ± 0.1 | EC50 ([1]; maximum Popen undetermined): 265 ± 74 µM | Kd ([3]; read-out: K3, model 4 free fit): 0.94 µM | Hill coefficient nH (homomeric Kv7.2 channels [6]): 0.76 ± 0.08 | EC50 (homomeric Kv7.2 channels [6]; 0 mV): 76.2 µM and 76 µM | Popen(max1) ([8]; component 1, single- and pauci-channel patches, 0 mV): 0.2 ± 0.0073 and ~0.2 | Popen(max2) ([8]; component 2, single- and pauci-channel patches, 0 mV): 0.6 ± 0.0012 | Hill coefficient ([8]; constrained the same for both components, single- and pauci-channel patches): 1.4 ± 0.06 and ~1.4 | Popen at full opening ([8]; higher ligand concentrations, 0 mV): ~0.8 | partial channel opening, % of the maximum Popen ([8]; low concentrations, binding to Kv7.3 subunit): ~25% | Hill coefficient nH [8, 12]: 1.6 ± 0.36 | Popen(max1) [8, 12]: 0.28 ± 0.045 | Popen(max2) [8, 12]: 0.61 ± 0.0074 | factor between apparent affinities of high- and low-affinity sites ([8]; two-component curves): about 60 | Hill coefficient nH [9]: 0.95 ± 0.2 | EC50 ([9]; 0 mV): 3.6 ± 1 µM
Structure (SMILES): CCCCCCCC(=O)OC[C@H](COP(=O)(O)O[C@@H]1[C@H](O)[C@H](O)[C@@H](OP(=O)(O)O)[C@H](OP(=O)(O)O)[C@H]1O)OC(=O)CCCCCCC [DiC8-PI(4,5)P2, dioctanoylphosphatidyl-4,5-bisphosphate]
concentration-response curve compared with K2/3-CHO cells [2]: very similar biphasic | Po (max) (Kv7.2/Kv7.3 channels; model 4): 0.82 | E1, gating equilibrium constant (Kv7.2/Kv7.3 channels; model 4, all four sites occupied): 4.42 ± 0.61 | E2, gating equilibrium constant (Kv7.2/Kv7.3 channels; model 4, two high- and one low-affinity site occupied): 0.46 ± 0.39 | E3, gating equilibrium constant (Kv7.2/Kv7.3 channels; model 4, two high-affinity sites occupied): 0.26 ± 0.07 | concentration at which Po3 peaks (Kv7.2/Kv7.3 channels; model 4 prediction): around 7 µM | peak open probability Po3 (only Kv7.3 subunits bound) (Kv7.2/Kv7.3 channels; model 4 prediction, around 7 µM): 0.145 | E1 ([3]; model 4 free fit): 0.89 ± 0.43 | E2 ([3]; model 4 free fit): 0.00 | E3 ([3]; model 4 free fit): 0.04 ± 0.14 | Po (max) ([3]; model 4 free fit): 0.47 | maximum open probability Po3 (both Kv7.3 sites occupied) ([3]; model 4 prediction, at 10 µM): 0.027 | fold less sensitive than WT channels [4]: > 100 fold | EC50 (homomeric Kv7.3 channels): 2.6 µM | Hill slope (homomeric Kv7.3 channels): 1.33 | EC50 [5]: 40 µM | Hill slope (homomeric Kv7.2 channels [7]): 0.97

Structure (SMILES): CC[N+](CC)(CC)CC [TEA, tetraethylammonium]
Hill slope of TEA inhibition [10]: 0.97 ± 0.12 | Hill slope of TEA inhibition ([11]; ref Shapiro et al. [2000]): 0.58 | Hill slope of TEA inhibition ([11]; single binding site equation, ref Hadley et al., 2003): 0.98 ± 0.02
